Experimental data taken from article PMC3355950 (The Journal of Neuroscience, 2012).

How the values were obtained:
Type in all cases: cell-based
GluN1/GluN2A [1] = target: T1, GluN1/GluN2A (Rattus norvegicus, UniProt P35439+Q00959); test: Two-electrode voltage-clamp recordings, Xenopus oocytes; details: for Schild slope / pA2 (Schild plot): 100 μM glutamate
GluN1/2A-(2D S2) = GluN1/2A-(2D S2) (Rattus norvegicus, UniProt P35439+Q00959, D675E/D715E/E790M/F680L/F708Y/G712R/G740R/G786D/H674Q/I755V/K668R/K738M/M788I/N696S/P770R/Q661T/Q703S/Q766H/Q774P/R681K/R692K/R711P/R741K/S677Y/S719Q/S758T/T663S/T706V/T722A/T793R/T797S/V718T/V783L/Y676Q/Y700D/Y754K); test: Two-electrode voltage-clamp recordings, Xenopus oocytes; details: 100 μM glutamate + 3 μM glycine; N.E. = no effect at 10 μM TCN-201
Method in brief: (§1)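 cRNA from linearized constructs injected into female Xenopus laevis oocytes. Two-electrode voltage clamp done 3–4 d later at 23°C, holding at −40 mV, in 90 NaCl, 1 KCl, 10 HEPES, 0.5 BaCl₂, 0.01 EDTA (mM), pH 7.4. […] Max inhibition is (control − residual at saturating compound)/control.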

GluN1/GluN2B F784V = GluN1/GluN2B F784V (Rattus norvegicus, UniProt P35439+Q00960, F784V); test: Two-electrode voltage-clamp recordings, Xenopus oocytes
Sequence of GluN1/GluN2B F784V (Q00960 27-1482 F784V, other chains not shown): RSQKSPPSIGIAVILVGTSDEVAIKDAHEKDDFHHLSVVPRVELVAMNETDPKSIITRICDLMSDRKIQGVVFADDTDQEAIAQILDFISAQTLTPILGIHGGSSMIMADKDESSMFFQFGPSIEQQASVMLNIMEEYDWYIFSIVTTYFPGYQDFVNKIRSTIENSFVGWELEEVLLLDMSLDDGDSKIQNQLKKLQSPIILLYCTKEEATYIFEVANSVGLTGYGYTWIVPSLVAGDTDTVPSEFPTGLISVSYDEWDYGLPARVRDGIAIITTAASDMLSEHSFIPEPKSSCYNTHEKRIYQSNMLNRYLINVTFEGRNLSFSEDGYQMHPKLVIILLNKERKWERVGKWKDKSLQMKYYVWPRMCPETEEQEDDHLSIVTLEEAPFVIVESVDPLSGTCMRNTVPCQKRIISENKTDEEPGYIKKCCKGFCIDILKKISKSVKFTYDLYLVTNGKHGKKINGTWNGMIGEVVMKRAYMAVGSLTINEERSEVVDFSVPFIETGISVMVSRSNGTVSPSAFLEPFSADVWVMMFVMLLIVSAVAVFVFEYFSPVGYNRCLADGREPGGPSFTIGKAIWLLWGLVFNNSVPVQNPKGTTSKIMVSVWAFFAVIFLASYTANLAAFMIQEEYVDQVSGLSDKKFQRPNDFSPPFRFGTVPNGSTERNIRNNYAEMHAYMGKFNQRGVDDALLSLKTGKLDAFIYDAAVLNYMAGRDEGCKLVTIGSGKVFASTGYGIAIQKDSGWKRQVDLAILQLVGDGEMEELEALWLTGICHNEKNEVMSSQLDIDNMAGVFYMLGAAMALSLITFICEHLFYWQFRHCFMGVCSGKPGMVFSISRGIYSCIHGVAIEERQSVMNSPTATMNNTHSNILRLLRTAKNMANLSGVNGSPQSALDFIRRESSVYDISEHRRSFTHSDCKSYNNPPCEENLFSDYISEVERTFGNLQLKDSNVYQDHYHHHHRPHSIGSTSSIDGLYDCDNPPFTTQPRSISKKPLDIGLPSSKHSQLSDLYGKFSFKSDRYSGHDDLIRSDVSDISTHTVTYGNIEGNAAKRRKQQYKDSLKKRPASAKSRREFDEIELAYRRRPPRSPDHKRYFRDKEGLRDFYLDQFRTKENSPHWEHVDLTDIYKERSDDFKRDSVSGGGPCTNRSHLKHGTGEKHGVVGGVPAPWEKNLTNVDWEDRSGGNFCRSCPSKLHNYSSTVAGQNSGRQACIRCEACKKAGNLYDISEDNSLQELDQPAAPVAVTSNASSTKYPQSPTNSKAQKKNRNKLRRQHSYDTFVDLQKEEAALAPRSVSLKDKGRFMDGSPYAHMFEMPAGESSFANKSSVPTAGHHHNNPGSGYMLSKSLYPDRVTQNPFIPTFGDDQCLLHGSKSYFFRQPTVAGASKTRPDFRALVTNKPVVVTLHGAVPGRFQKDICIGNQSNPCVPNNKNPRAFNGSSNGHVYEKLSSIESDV

GluN1/2D-(2A S1) = GluN1/2D-(2A S1) (Rattus norvegicus, UniProt P35439+Q62645, A432V/A445I/A493S/A563S/D455N/D515N/D531V/DELINS461-477KFVKINNSTNEGMNV/F526V/G450E/G497K/G516N/H494R/I448L/I453V/I496V/I514V/I534V/I546V/P444D/R437A/R479K/R491K/S449T/S456T/S499T/T430S/V431I); test: Two-electrode voltage-clamp recordings, Xenopus oocytes; details: 100 μM glutamate + 3 μM glycine; N.E. = no effect at 10 μM TCN-201
Method in brief: as §1

GluN1/GluN2A V783L = GluN1/GluN2A V783L (Rattus norvegicus, UniProt P35439+Q00959, V783L); test: Two-electrode voltage-clamp recordings, Xenopus oocytes
GluN1/GluN2A G786D = GluN1/GluN2A G786D (Rattus norvegicus, UniProt P35439+Q00959, G786D); test: as above; details: 100 μM glutamate + 3 μM glycine
GluN1/GluN2A V783F = GluN1/GluN2A V783F (Rattus norvegicus, UniProt P35439+Q00959, V783F); test: as above; details: 100 μM glutamate + 3 μM glycine
GluN1/GluN2A V783S = GluN1/GluN2A V783S (Rattus norvegicus, UniProt P35439+Q00959, V783S); test: as above; details: 100 μM glutamate + 3 μM glycine
GluN1/GluN2A P527A = GluN1/GluN2A P527A (Rattus norvegicus, UniProt P35439+Q00959, P527A); test: as above; details: 100 μM glutamate + 3 μM glycine
GluN1/GluN2A M788A = GluN1/GluN2A M788A (Rattus norvegicus, UniProt P35439+Q00959, M788A); test: as above; details: 100 μM glutamate + 3 μM glycine
GluN1/GluN2A [2] = target: T1, GluN1/GluN2A; test: Whole-cell voltage-clamp recordings, HEK293 cells, rapid solution exchange; details: for % fast / τfast / τslow: brief application (10 ms) of 1000 μM glycine
Method in brief: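 HEK293 cells were plated on poly-D-lysine coverslips about 48 h ahead and calcium-phosphate cotransfected with GluN1, GluN2A and GFP (1:1:1). 200 μM D,L-APV and 200 μM 7-chlorokynurenic acid were added after transfection. Whole-cell recording was done about 24 h later at −60 mV and 23°C on lifted cells with piezo-driven theta-glass exchange.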

GluN1/2A-(2D S1+S2) = GluN1/2A-(2D S1+S2) (Rattus norvegicus, UniProt P35439+Q00959, A414R/D421P/D675E/D715E/DELINS438-452SQLNRTHSPPPDAPRPE/E427G/E790M/F680L/F708Y/G712R/G740R/G786D/H674Q/I408V/I422A/I755V/K454R/K466R/K472G/K668R/K738M/L425I/M788I/N404Q/N432D/N490D/N491G/N696S/P770R/Q661T/Q703S/Q766H/Q774P/R469H/R681K/R692K/R711P/R741K/S407T/S468A/S538A/S677Y/S719Q/S758T/T426S/T433S/T474S/T663S/T706V/T722A/T793R/T797S/V409A/V430I/V471I/V489I/V501F/V506D/V509I/V521I/V718T/V783L/Y676Q/Y700D/Y754K); test: Two-electrode voltage-clamp recordings, Xenopus oocytes; details: 100 μM glutamate plus 30 μM glycine
GluN1/2A-(2D D1) = GluN1/2A-(2D D1) (Rattus norvegicus, UniProt P35439+Q00959, A414R/D421P/DELINS438-452SQLNRTHSPPPDAPRPE/E427G/E790M/G786D/I408V/I422A/K454R/K466R/K472G/L425I/M788I/N404Q/N432D/N490D/N491G/P770R/Q766H/Q774P/R469H/S407T/S468A/S538A/T426S/T433S/T474S/T793R/T797S/V409A/V430I/V471I/V489I/V501F/V506D/V509I/V521I/V783L); test: as above; details: 100 μM glutamate plus 30 μM glycine
[3] = 100 μM glutamate + 1 μM glycine
[4] = 100 μM glutamate + 3 μM glycine
[5] = 100 μM glutamate + 30 μM glycine
[6] = 50 μM glutamate, antagonist 0.1 μM
[7] = 50 μM glutamate, antagonist 0.3 μM
[8] = 50 μM glutamate, antagonist 1 μM

O=C(NNC(=O)c1ccc(CNS(=O)(=O)c2ccc(F)c(Cl)c2)cc1)c1ccccc1 [TCN-201, 3-chloro-4-fluoro-N-[(4-[(2-(phenylcarbonyl)hydrazino)carbonyl]phenyl)methyl]-benzenesulfonamide]
TCN-201 activity Max. % inhibition (GluN1/GluN2A [1]; [3]): 100 ± 1%
TCN-201 activity nH (GluN1/GluN2A [1]; [3]): 1.2
TCN-201 activity nH (GluN1/GluN2A [1]; [4]): 1.5
TCN-201 activity Max. % inhibition (GluN1/GluN2A [1]; [5]): 73 ± 2%
TCN-201 activity nH (GluN1/GluN2A [1]; [5]): 2.2
Schild slope (GluN1/GluN2A [1]; agonist D-cycloserine): 0.90
pA2 (Schild plot) (GluN1/GluN2A [1]; agonist D-cycloserine): 7.39
Schild slope (GluN1/GluN2A [1]; agonist D-serine): 0.79
pA2 (Schild plot) (GluN1/GluN2A [1]; agonist D-serine): 7.39
Schild slope (GluN1/GluN2A [1]; agonist glycine): 0.87
allosteric constant α (GluN1/GluN2A [1]; global nonlinear regression of glycine concentration-response data): 0.0025
Maximal increase in glycine EC50 (1/α) (GluN1/GluN2A [1]; implied by α = 0.0025): 400 fold
TCN-201 activity IC50 (GluN1/2A-(2D S2)): no inhibition was observed and N.E.
Kb (GluN1/GluN2B F784V): 1.38 µM
TCN-201 activity nH (GluN1/GluN2B F784V; [4]): 1.2
TCN-201 activity IC50 (GluN1/2D-(2A S1)): did not introduce TCN-201 sensitivity and N.E.
Kb (GluN1/GluN2A V783L): 2.14 µM
TCN-201 activity Max. % inhibition (GluN1/GluN2A G786D): 82 ± 3%
TCN-201 activity nH (GluN1/GluN2A G786D): 1.7
TCN-201 activity Max. % inhibition (GluN1/GluN2A V783F): 80 ± 2%
TCN-201 activity nH (GluN1/GluN2A V783F): 1.8
TCN-201 activity Max. % inhibition (GluN1/GluN2A V783S): 89 ± 3%
TCN-201 activity nH (GluN1/GluN2A V783S): 1.4
TCN-201 activity Max. % inhibition (GluN1/GluN2A P527A): 91 ± 3%
TCN-201 activity nH (GluN1/GluN2A P527A): 1.4
TCN-201 activity Max. % inhibition (GluN1/GluN2A M788A): 90 ± 3%
TCN-201 activity nH (GluN1/GluN2A M788A): 1.4
τinhibition (GluN1/GluN2A [2]; 3 μM TCN-201 in the presence of both glutamate (50 μM) and glycine (10 μM)): 3.4 ± 0.2 s
τinhibition (time constant for TCN-201 binding) (GluN1/GluN2A [2]; 3 μM TCN-201 pre-incubated in the absence of any agonists): 3.5 ± 0.3 s
τinhibition (GluN1/GluN2A [2]; 3 μM TCN-201 pre-incubated with glutamate alone (50 μM)): 1.1 ± 0.1 s
TCN-201 binding / τinhibition (GluN1/GluN2A [2]; 3 μM TCN-201 pre-incubated with glycine alone (10 μM)): Minimal binding
τweighted for glycine deactivation (GluN1/GluN2A [2]; brief (10 ms) 1 mM glycine, 50 μM glutamate, 1 μM TCN-201): 27 ± 2 ms
% fast (GluN1/GluN2A [2]; [6]): 74 ± 2%
τfast (GluN1/GluN2A [2]; [6]): 20 ± 1 ms
τslow (GluN1/GluN2A [2]; [6]): 131 ± 7 ms
% fast (GluN1/GluN2A [2]; [7]): 82 ± 1%
τfast (GluN1/GluN2A [2]; [7]): 18 ± 1 ms
τslow (GluN1/GluN2A [2]; [7]): 123 ± 11 ms
% fast (GluN1/GluN2A [2]; [8]): 89 ± 2%
τfast (GluN1/GluN2A [2]; [8]): 16 ± 2 ms
τslow (GluN1/GluN2A [2]; [8]): 116 ± 19 ms
τweighted for glycine deactivation vs absence of TCN-201 (GluN1/GluN2A [2]; long (5 seconds) 1 mM glycine, 50 μM glutamate): no significant difference
deactivation time constant, mono-exponential fit (τslow) (GluN1/GluN2A [2]; long application (5 seconds) of 1000 μM glycine, 50 μM glutamate, antagonist 0.3 μM): 124 ± 12 ms
Inhibition by 3 μM TCN-201 (GluN1/2A-(2D S1+S2)): abolished
Inhibition by 3 μM TCN-201 (GluN1/2A-(2D D1)): eliminated TCN-201 inhibition
